Measured values as given in ChEMBL document CHEMBL4373640, “Synthesis and antitumor activity of aza-brazilan derivatives containing imidazolium salt pharmacophores” (Medchemcomm, 2019).
pIC50: −log10 of the molar value.

Assays:
Type in all cases: functional, cell-based
A549 = test: Cytotoxicity against human A549 cells assessed as reduction in cell viability after 48 hrs by MTS assay; conditions: A549, 48 h
In short: (§1)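 Cells (5 × 10^3 per well) were plated 12 h before treatment, then exposed continuously to compound for 48 h. MTS was added, with 1–4 h incubation at 37 °C and OD read at 490 nm. IC50 is the concentration cutting OD by 50% versus untreated cells, taken from dose–response curves. Values are the mean of three independent determinations.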

MCF7 = test: Cytotoxicity against human MCF7 cells assessed as reduction in cell viability after 48 hrs by MTS assay; conditions: MCF7, 48 h; in short: as §1
SW480 = test: Cytotoxicity against human SW480 cells assessed as reduction in cell viability after 48 hrs by MTS assay; conditions: SW480, 48 h; in short: as §1
[1] = Cytotoxicity against human SMMC-7221 cells assessed as reduction in cell viability after 48 hrs by MTS assay; conditions: SMMC-7221, 48 h; in short: as §1

SMILES	pIC50 (A549)	pIC50 (MCF7)	pIC50 (SW480)	pIC50 [1]
COc1ccc(C(=O)C[n+]2c(C)n(CCC(=O)N3C[C@@H]4Cc5ccccc5[C@@H]4c4cccc(OC)c43)c3ccccc32)cc1	4.97	5.51	5.58	5.34
COc1cccc2c1N(CCCn1c[n+](Cc3ccc4ccccc4c3)c3cc(C)c(C)cc31)C[C@@H]1Cc3ccc(Br)cc3[C@H]21	5.25	6.08	5.41	5.67
COc1cccc2c1N(C(=O)CCn1c(C)[n+](Cc3ccc4ccccc4c3)c3ccccc31)C[C@@H]1Cc3ccccc3[C@H]21	5.43	6.02	6.11	5.84
COc1ccc(C(=O)C[n+]2c(C)n(CCCN3C[C@@H]4Cc5cc(OC)c(OC)cc5[C@@H]4c4cccc(OC)c43)c3ccccc32)cc1	4.84	5.47	5.63	5.27
COc1cccc2c1N(CCCn1c[n+](Cc3ccc(C)cc3)c3cc(C)c(C)cc31)C[C@@H]1Cc3ccccc3[C@H]21	5.82	6.17	6.25	6.18
COc1ccc(C(=O)C[n+]2cn(CCCN3C[C@@H]4Cc5cc(OC)c(OC)cc5[C@@H]4c4cccc(OC)c43)c3cc(C)c(C)cc32)cc1	5.08	5.67	5.74	5.35
COc1cc2c(cc1OC)[C@@H]1c3cccc(OC)c3N(CCCn3c[n+](CC(=O)c4ccc5ccccc5c4)c4cc(C)c(C)cc43)C[C@@H]1C2	5.31	5.95	5.86	5.77
COc1cccc2c1N(CCCn1c(C)nc3ccccc31)C[C@@H]1Cc3ccc(Br)cc3[C@H]21	< 4.70	< 4.70	< 4.70	< 4.70
COc1cc2c(cc1OC)[C@@H]1c3cccc(OC)c3N(C(=O)CCn3cnc4cc(C)c(C)cc43)C[C@@H]1C2	< 4.70	< 4.70	< 4.70	< 4.70
COc1cc2c(cc1OC)[C@@H]1c3cccc(OC)c3N(C(=O)CCn3c(C)nc4ccccc43)C[C@@H]1C2	< 4.70	< 4.70	< 4.70	< 4.70
COc1cccc2c1N(CCCn1c(C)nc3ccccc31)C[C@@H]1Cc3ccccc3[C@H]21	< 4.70	< 4.70	< 4.70	< 4.70
COc1cccc2c1N(C(=O)CCn1c[n+](CC(=O)c3ccc4ccccc4c3)c3cc(C)c(C)cc31)C[C@@H]1Cc3ccccc3[C@H]21	5.70	6.00	5.87	5.95
COc1cccc2c1N(C(=O)CCn1c(C)[n+](CC(=O)c3ccc4ccccc4c3)c3ccccc31)C[C@@H]1Cc3ccccc3[C@H]21	5.33	5.84	5.84	5.82
COc1cccc2c1N(C(=O)CCn1c(C)[n+](Cc3ccc(C)cc3)c3ccccc31)C[C@@H]1Cc3ccccc3[C@H]21	5.20	5.80	5.80	5.69
COc1cc2c(cc1OC)[C@@H]1c3cccc(OC)c3N(CCCn3cnc4cc(C)c(C)cc43)C[C@@H]1C2	< 4.70	< 4.70	< 4.70	< 4.70
COc1cc2c(cc1OC)[C@@H]1c3cccc(OC)c3N(CCCn3c(C)[n+](Cc4ccc5ccccc5c4)c4ccccc43)C[C@@H]1C2	5.82	5.97	5.82	5.95
COc1cccc2c1N(C(=O)CCn1c[n+](Cc3ccc4ccccc4c3)c3cc(C)c(C)cc31)C[C@@H]1Cc3ccc(Br)cc3[C@H]21	5.84	5.98	5.98	5.96
COc1cccc2c1N(C(=O)CCn1cnc3cc(C)c(C)cc31)C[C@@H]1Cc3ccc(Br)cc3[C@H]21	< 4.70	< 4.70	< 4.70	< 4.70
COc1cccc2c1N(CCCn1c[n+](Cc3ccc4ccccc4c3)c3cc(C)c(C)cc31)C[C@@H]1Cc3ccccc3[C@H]21	5.82	6.04	6.03	6.07
COc1cccc2c1N(C(=O)CCn1c(C)[n+](CC(=O)c3ccc4ccccc4c3)c3ccccc31)C[C@@H]1Cc3ccc(Br)cc3[C@H]21	5.58	5.84	5.76	5.80
COc1cccc2c1N(CCCn1c(C)[n+](Cc3ccc4ccccc4c3)c3ccccc31)C[C@@H]1Cc3ccccc3[C@H]21	5.24	5.99	5.67	5.69

SMILES	pIC50 (A549)	pIC50 (MCF7)	pIC50 (SW480)	pIC50 [1]
COc1cccc2c1N(CCCn1c(C)[n+](CC(=O)c3ccc4ccccc4c3)c3ccccc31)C[C@@H]1Cc3ccccc3[C@H]21	5.27	5.87	5.74	5.70
COc1cc2c(cc1OC)[C@@H]1c3cccc(OC)c3N(CCCn3c(C)[n+](CC(=O)c4ccc5ccccc5c4)c4ccccc43)C[C@@H]1C2	5.08	5.67	5.69	5.26
COc1cccc2c1N(CCCn1cnc3cc(C)c(C)cc31)C[C@@H]1Cc3ccc(Br)cc3[C@H]21	< 4.70	< 4.70	< 4.70	< 4.70
COc1cccc2c1N(CCCn1c(C)[n+](Cc3ccc4ccccc4c3)c3ccccc31)C[C@@H]1Cc3ccc(Br)cc3[C@H]21	5.72	6.04	5.89	5.97
COc1cc2c(cc1OC)[C@@H]1c3cccc(OC)c3N(C(=O)CCn3c(C)[n+](CC(=O)c4ccc5ccccc5c4)c4ccccc43)C[C@@H]1C2	5.03	5.33	5.42	5.19
COc1cc2c(cc1OC)[C@@H]1c3cccc(OC)c3N(CCCn3c(C)nc4ccccc43)C[C@@H]1C2	< 4.70	< 4.70	< 4.70	< 4.70
COc1cccc2c1N(CCCn1c(C)[n+](Cc3ccc(C)cc3)c3ccccc31)C[C@@H]1Cc3ccc(Br)cc3[C@H]21	5.85	5.97	5.79	6.01
COc1cccc2c1N(C(=O)CCn1c(C)nc3ccccc31)C[C@@H]1Cc3ccc(Br)cc3[C@H]21	< 4.70	< 4.70	< 4.70	< 4.70
COc1ccc(C(=O)C[n+]2c(C)n(CCC(=O)N3C[C@@H]4Cc5cc(OC)c(OC)cc5[C@@H]4c4cccc(OC)c43)c3ccccc32)cc1	< 4.70	< 4.70	4.81	< 4.70
COc1cccc2c1N(CCCn1c[n+](CC(=O)c3ccc4ccccc4c3)c3cc(C)c(C)cc31)C[C@@H]1Cc3ccc(Br)cc3[C@H]21	5.46	5.80	5.37	5.87
COc1cccc2c1N(CCCn1c(C)[n+](Cc3ccc(C)cc3)c3ccccc31)C[C@@H]1Cc3ccccc3[C@H]21	5.37	5.83	5.78	5.74
COc1cccc2c1N(C(=O)CCn1c[n+](Cc3ccc4ccccc4c3)c3cc(C)c(C)cc31)C[C@@H]1Cc3ccccc3[C@H]21	5.59	6.03	6.01	5.99
COc1cccc2c1N(CCCn1c[n+](CC(=O)c3ccc4ccccc4c3)c3cc(C)c(C)cc31)C[C@@H]1Cc3ccccc3[C@H]21	5.83	6.04	5.84	5.96
COc1cc2c(cc1OC)[C@@H]1c3cccc(OC)c3N(CCCn3c[n+](Cc4ccc(C)cc4)c4cc(C)c(C)cc43)C[C@@H]1C2	5.32	5.70	5.70	5.77
COc1cccc2c1N(C(=O)CCn1c[n+](CC(=O)c3ccc4ccccc4c3)c3cc(C)c(C)cc31)C[C@@H]1Cc3ccc(Br)cc3[C@H]21	5.95	5.91	5.74	6.00
COc1cccc2c1N(C(=O)CCn1c(C)nc3ccccc31)C[C@@H]1Cc3ccccc3[C@H]21	< 4.70	< 4.70	< 4.70	< 4.70
COc1cc2c(cc1OC)[C@@H]1c3cccc(OC)c3N(CCCn3c(C)[n+](Cc4ccc(C)cc4)c4ccccc43)C[C@@H]1C2	4.84	5.26	5.45	5.19
COc1cccc2c1N(CCCn1cnc3cc(C)c(C)cc31)C[C@@H]1Cc3ccccc3[C@H]21	< 4.70	< 4.70	< 4.70	< 4.70
COc1ccc(C(=O)C[n+]2cn(CCCN3C[C@@H]4Cc5ccccc5[C@@H]4c4cccc(OC)c43)c3cc(C)c(C)cc32)cc1	5.85	5.90	5.76	5.85
COc1cccc2c1N(CCCn1c(C)[n+](CC(=O)c3ccc4ccccc4c3)c3ccccc31)C[C@@H]1Cc3ccc(Br)cc3[C@H]21	5.79	6.02	5.90	5.95
COc1ccc(C(=O)C[n+]2cn(CCC(=O)N3C[C@@H]4Cc5ccccc5[C@@H]4c4cccc(OC)c43)c3cc(C)c(C)cc32)cc1	5.12	5.60	6.10	5.50
